{"source": "paper PMC11812931", "about": "(CPT: Pharmacometrics & Systems Pharmacology, 2024)", "key": {"[1]": {"assay": "MPKF phase I two-period crossover food effect pharmacokinetic study", "format": "in vivo, human", "conditions": "for AUC0–inf LSM geometric mean ratio (90% CI) / C max LSM geometric mean ratio (90% CI): fed (test) vs fasted (reference); for AUC(0-inf) / Cmax: human, 120 mg; for AUC(0-inf): AUC0–inf; for Cmax: C max"}, "[2]": {"assay": "PopPK model of MDMA and MDA", "format": "in vivo, human", "method_in_brief": "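Single-dose plasma data came from 65 healthy volunteers: 16 from the fasted food-effect study and 49 from a randomized, double-blind, placebo-controlled crossover study. The dataset held 2012 MDMA and 1871 MDA samples, excluding BLQ values, samples with missing time and pre-dose concentrations. Modelling used nonlinear mixed effects with first-order conditional estimation with interaction. One- and two-compartment models were tested, with first-order or sequential zero-/first-order absorption.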"}, "[3]": {"conditions": "cited from earlier work"}, "[4]": {"conditions": "HVs, single oral dose of 100 mg MDMA HCl, absence of paroxetine; cited from earlier work"}, "[5]": {"conditions": "plasma, oral, Median [Min, Max], 120 mg MDMA HCl, Fasted"}, "[6]": {"conditions": "plasma, oral, Median [Min, Max], 120 mg MDMA HCl, Fed"}, "[7]": {"conditions": "plasma, po, Geo. Mean (Geo. CV%), single oral 120 mg MDMA HCl, Fasted, N = 15"}, "[8]": {"conditions": "plasma, po, Geo. Mean (Geo. CV%), single oral 120 mg MDMA HCl, Fed (high-fat/high-calorie meal), N = 14"}, "[9]": {"conditions": "MPKF fasted vs NIDA light breakfast"}, "[10]": {"conditions": "MPKF fed vs NIDA light breakfast"}}, "note": "Marks after values point to notes of the source that are not given here."}
{"smiles": "CC(N)Cc1ccc2c(c1)OCO2", "note": "(stereo not drawn) [MDA, 3,4‐methylenedioxyamphetamine]", "values": [{"measurement": "AUC0–inf LSM geometric mean ratio (90% CI)", "setting": "[1]", "value": "0.99 (0.93–1.06)"}, {"measurement": "C max LSM geometric mean ratio (90% CI)", "setting": "[1]", "value": "0.96 (0.90–1.03)"}, {"measurement": "AUC(0-inf)", "setting": "[1]; [5]", "value": 358, "unit": "ng·h/mL"}, {"measurement": "AUC(0-inf)", "setting": "[1]; [6]", "value": 343, "unit": "ng·h/mL"}, {"measurement": "Cmax", "setting": "[1]; [5]", "value": 12.5, "unit": "ng/mL"}, {"measurement": "AUC(0-inf)", "setting": "[1]; [7]", "value": 330, "unit": "ng·h/mL"}, {"measurement": "AUC(0-inf)", "setting": "[1]; [8]", "value": 369, "unit": "ng·h/mL"}, {"measurement": "lower V4 (MDA peripheral volume of distribution) in female subjects", "setting": "[2]; compared to male", "value": 18, "unit": "%"}, {"measurement": "Body weight effect on CLM, Bootstrap median (95% CI)", "setting": "[2]; covariate coefficient", "value": "0.585 (0.209, 0.879)"}, {"measurement": "Body weight effect on CLM, Estimate", "setting": "[2]; covariate coefficient", "value": 0.580}, {"measurement": "Body weight effect on QM, Bootstrap median (95% CI)", "setting": "[2]; covariate coefficient", "value": "1.02 (0.408, 1.63)"}, {"measurement": "Body weight effect on QM, Estimate", "setting": "[2]; covariate coefficient", "value": 1.00}, {"measurement": "Sex effect on V4, Bootstrap median (95% CI)", "setting": "[2]; female vs male", "value": "−0.18 (−0.321, −0.0256)"}, {"measurement": "Sex effect on V4, Estimate", "setting": "[2]; female vs male", "value": "−0.181"}, {"measurement": "Vd", "setting": "[2]; human, plasma, oral", "value": 20.8, "unit": "L"}, {"measurement": "clearance", "setting": "[2]; human, plasma, oral", "value": 582, "unit": "mL/min"}, {"measurement": "IIV on CLM, Estimate", "setting": "[2]; inter-individual variability", "value": "32.0 ^ b , ^ c %CV"}, {"measurement": "IIV on QM, Estimate", "setting": "[2]; inter-individual variability", "value": "46.8 ^ b , ^ d %CV"}, {"measurement": "IIV on V4, Estimate", "setting": "[2]; inter-individual variability", "value": "35.2 ^ c , ^ d %CV"}, {"measurement": "CLM, Bootstrap median (95% CI)", "setting": "[2]; n = 1000 bootstrap", "value": "36.1 (33.5, 38.8) L/h"}, {"measurement": "QM, Bootstrap median (95% CI)", "setting": "[2]; n = 1000 bootstrap", "value": "83.9 (68.8, 103) L/h"}, {"measurement": "V3, Bootstrap median (95% CI)", "setting": "[2]; n = 1000 bootstrap", "value": "20.8 (11.9, 28.4) L"}, {"measurement": "V4, Bootstrap median (95% CI)", "setting": "[2]; n = 1000 bootstrap", "value": "213 (181, 246) L"}]}
{"smiles": "CNC(C)Cc1ccc2c(c1)OCO2", "note": "(stereo not drawn) [MDMA, 3,4‐methylenedioxymethamphetamine]", "values": [{"measurement": "AUC0–inf LSM geometric mean ratio (90% CI)", "setting": "[1]", "value": "0.99 (0.94–1.04)"}, {"measurement": "C max LSM geometric mean ratio (90% CI)", "setting": "[1]", "value": "0.97 (0.92–1.01)"}, {"measurement": "T max delay following administration with food", "setting": "[1]; fed vs fasted", "value": 2, "unit": "h"}, {"measurement": "AUC(0-inf)", "setting": "[1]; [5]", "value": 3730, "unit": "ng·h/mL"}, {"measurement": "Cmax", "setting": "[1]; [5]", "value": 234, "unit": "ng/mL"}, {"measurement": "Cmax", "setting": "[1]; [6]", "value": 230, "unit": "ng/mL"}, {"measurement": "AUC(0-inf)", "setting": "[1]; [7]", "value": 3390, "unit": "ng·h/mL"}, {"measurement": "AUC(0-inf)", "setting": "[1]; [8]", "value": 3320, "unit": "ng·h/mL"}, {"measurement": "T max, Median [Min, Max]", "setting": "[1]; plasma, 120 mg MDMA HCl, Fasted", "value": "2.1 [2.0, 8.0] h"}, {"measurement": "adverse events (AE) severity", "setting": "[1]; single 120 mg MDMA HCl, healthy volunteers", "value": "mild in severity and resolved"}, {"measurement": "effective dose (as low as)", "setting": "[3]", "value": "≥ 75", "unit": "mg HCl"}, {"measurement": "tolerated dose (as high as)", "setting": "[3]; split dose", "value": "≤ 225", "unit": "mg HCl"}, {"measurement": "fmet (fraction of MDMA metabolized to MDA)", "setting": "[2]; FIXED in the model", "value": 0.1, "unit": "FIXED"}, {"measurement": "faster absorption in fasted subjects", "setting": "[2]; MPKF fasted compared to NIDA light breakfast", "value": 193, "unit": "%"}, {"measurement": "Fasted status effect on ka, Bootstrap median (95% CI)", "setting": "[2]; [9]", "value": "1.08 (0.277, 4.31)"}, {"measurement": "Fasted status effect on ka, Estimate", "setting": "[2]; [9]", "value": 1.93}, {"measurement": "Fed status effect on ka, Bootstrap median (95% CI)", "setting": "[2]; [10]", "value": "−0.496 (−0.645, −0.239)"}, {"measurement": "Fed status effect on ka, Estimate", "setting": "[2]; [10]", "value": "−0.484"}, {"measurement": "Study effect on V2/F, Bootstrap median (95% CI)", "setting": "[2]; MPKF vs NIDA", "value": "−0.267 (−0.342, −0.19)"}, {"measurement": "Study effect on V2/F, Estimate", "setting": "[2]; MPKF vs NIDA", "value": "−0.263"}, {"measurement": "lower MDMA CL/F for MPKF subjects", "setting": "[2]; compared to NIDA", "value": 36, "unit": "%"}, {"measurement": "lower MDMA V2/F for MPKF subjects", "setting": "[2]; compared to NIDA", "value": 26, "unit": "%"}, {"measurement": "Body weight effect on V2/F, Bootstrap median (95% CI)", "setting": "[2]; covariate coefficient", "value": "0.884 (0.6, 1.11)"}, {"measurement": "Body weight effect on V2/F, Estimate", "setting": "[2]; covariate coefficient", "value": 0.885}, {"measurement": "ALAG1 (absorption lag time), Estimate", "setting": "[2]; final MDMA PopPK model", "value": 0.322, "unit": "h"}, {"measurement": "CL/F, Estimate", "setting": "[2]; final MDMA PopPK model", "value": 41.5, "unit": "L/h"}, {"measurement": "D1 (duration of zero order input), Estimate", "setting": "[2]; final MDMA PopPK model", "value": 0.304, "unit": "h"}, {"measurement": "V2/F, Estimate", "setting": "[2]; final MDMA PopPK model", "value": 462, "unit": "L"}, {"measurement": "ka, Estimate", "setting": "[2]; final MDMA PopPK model", "value": 1.17, "unit": "h⁻¹"}, {"measurement": "IIV on CL/F, Estimate", "setting": "[2]; inter-individual variability", "value": "30.5 ^a %CV"}, {"measurement": "IIV on D1, Estimate", "setting": "[2]; inter-individual variability", "value": 153, "unit": "%CV"}, {"measurement": "IIV on KA, Estimate", "setting": "[2]; inter-individual variability", "value": 60.2, "unit": "%CV"}, {"measurement": "IIV on V2/F, Estimate", "setting": "[2]; inter-individual variability", "value": "19.9 ^a %CV"}, {"measurement": "ALAG1, Bootstrap median (95% CI)", "setting": "[2]; n = 1000 bootstrap", "value": "0.323 (0.273, 0.358) h"}, {"measurement": "CL/F, Bootstrap median (95% CI)", "setting": "[2]; n = 1000 bootstrap", "value": "41.8 (37.7, 45.8) L/h"}, {"measurement": "D1, Bootstrap median (95% CI)", "setting": "[2]; n = 1000 bootstrap", "value": "0.271 (0.141, 0.485) h"}, {"measurement": "V2/F, Bootstrap median (95% CI)", "setting": "[2]; n = 1000 bootstrap", "value": "461 (429, 496) L"}, {"measurement": "ka, Bootstrap median (95% CI)", "setting": "[2]; n = 1000 bootstrap", "value": "1.17 (0.969, 1.43) 1/h"}, {"measurement": "CL/F (apparent oral clearance)", "setting": "[4]", "value": 36.3, "unit": "L/h"}, {"measurement": "CLR (renal clearance)", "setting": "[4]", "value": 9.40, "unit": "L/h"}]}
